Assay [1] deals with GABA-A receptor; anion channel. Description: Binding affinity against Diazepam insensitive (DI) Gamma-aminobutyric acid A receptor. The class given is protein-complex assay, Rattus norvegicus.
Assay [2] addresses GABA-A receptor; anion channel. Description: Binding affinity against Diazepam sensitive (DS) Gamma-aminobutyric acid A receptor. It counts as protein-complex assay, Rattus norvegicus. A digest of the protocol:
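[3H]Ro15-4513 displacement (~2 nM final) on washed cerebellar membranes from adult male Sprague-Dawley rats, ~100 µg tissue, 0.2 M NaCl, 50 mM Tris citrate pH 7.8. DI binding has 10 µM diazepam added. DS binding is total minus DI. Nonspecific binding uses 10 µM Ro15-1788.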

SMILES strings stand for the structures.

The Ki is the equilibrium dissociation constant of an inhibitor or competing ligand from its target. Low values mean a stronger hold on the target, high ones a looser hold on the target. Consider `COc1ccc2ncc3c(=O)n(-c4ccccc4)[nH]c3c2c1`, for which the Ki in assay [1] amounted to 47 nM.
In assay [1], `COc1ccc(-n2nc3c4cc(Cl)ccc4[nH]cc-3c2=O)cc1` gave a Ki of 1.9 nM.
By IC50 is commonly meant the concentration needed to halve the response being measured. Turning to `CCCCCc1ncn2c1CN(C)C(=O)c1cc(Cl)ccc1-2`, the Ki in assay [1] is above 1000 nM. This molecule had an IC50 in assay [2] above 1000 nM.
In the case of `CCOCc1ncn2c1CN(C)C(=O)c1cc(Cl)ccc1-2`, the Ki in assay [1] is above 1000 nM. In assay [2], the IC50 was above 500 nM.
In assay [1], `COc1ccc(-n2nc3c4ccccc4[nH]cc-3c2=O)cc1` returned a Ki of 9.3 nM.
For the molecule `COc1ccc(-n2nc3c4ccc(OC)cc4[nH]cc-3c2=O)cc1`, the Ki in assay [1] was 10 nM.
Turning to `COCc1ncn2c1CN(C)C(=O)c1cc(Cl)ccc1-2`, the Ki in assay [1] was above 1000 nM. This molecule also came in with an IC50 in assay [2] of 514 nM.
On the same counts, the results for `CCc1ncn2c1CN(C)C(=O)c1cc(Cl)ccc1-2` are above 1000 nM and above 500 nM.
`O=C1C2C=Nc3ccccc3C2=NN1c1ccccc1` (configuration not stated) [CGS-8216] registered an inhibition constant (Ki) in assay [1] of 46 nM.
Molecule `O=c1c2cnc3ccc(Cl)cc3c2[nH]n1-c1ccccc1` returned a Ki in assay [1] of 5.1 nM.
The molecule `CCN(CC)Cc1ncn2c1CN(C)C(=O)c1cc(Cl)ccc1-2` gave a Ki in assay [1] above 1000 nM. Besides, in assay [2], the IC50 is above 1000 nM.
In the case of `CN1Cc2c(CO)ncn2-c2ccc(Cl)cc2C1=O`, the inhibitory constant (Ki) in assay [1] was above 1000 nM. In assay [2], this molecule had an IC50 above 1000 nM.
For the molecule `CC(=O)c1ncn2c1CN(C)C(=O)c1cc(Cl)ccc1-2`, the Ki in assay [1] was above 1000 nM. In assay [2], this molecule displayed an IC50 above 1000 nM.
For `CN1Cc2c(CCl)ncn2-c2ccc(Cl)cc2C1=O`, the Ki in assay [1] is above 1000 nM. The same molecule came in with an IC50 in assay [2] above 500 nM.
With `COc1cccc(-n2[nH]c3c(cnc4ccccc43)c2=O)c1`, affinity in assay [1] was put at a Ki of 26 nM.
The same measure, in the same setting: in the case of `COc1ccc2c(c1)ncc1c(=O)n(-c3ccccc3)[nH]c12` it was 1.9 nM.
In assay [1], `CCOC(=O)c1ncn2c1CN(C)C(=O)c1cc(OCC)ccc1-2` yielded a Ki of 40.9 nM. This molecule also displayed an IC50 in assay [2] of 7.07 nM.
In assay [1], `CC(C)N(Cc1ncn2c1CN(C)C(=O)c1cc(Cl)ccc1-2)C(C)C` gave a Ki above 1000 nM. Moreover, the IC50 in assay [2] was above 1000 nM.
In the case of `CCCCC(=O)c1ncn2c1CN(C)C(=O)c1cc(Cl)ccc1-2`, the Ki in assay [1] was above 1000 nM. In addition, the IC50 in assay [2] is above 500 nM.
The corresponding values for `CCOC(=O)c1ncn2c1CN(C)C(=O)c1cc(OC)ccc1-2` are 23.8 nM and 2.47 nM.
